Experimental data collected from several papers.
Each line is one published result; the experiments were not run side by side.
OPRK1: Kappa-type opioid receptor (OPRK1, Homo sapiens, UniProt P41145)
PPO3: PPO3 (Agaricus bisporus, UniProt C7FF04)
SLC10A1: Hepatic sodium/bile acid cotransporter (SLC10A1, Homo sapiens, UniProt Q14973)
CNR1: Cannabinoid receptor 1 (CNR1, Homo sapiens, UniProt P21554)
SIGMAR1: Sigma non-opioid intracellular receptor 1 (SIGMAR1, Homo sapiens, UniProt Q99720)
HTR2A: 5-hydroxytryptamine receptor 2A (HTR2A, Homo sapiens, UniProt P28223)
HRH4: Histamine H4 receptor (HRH4, Homo sapiens, UniProt Q9H3N8)
SPHK1: Sphingosine kinase 1 (SPHK1, Homo sapiens, UniProt Q9NYA1)

| Structure (SMILES) | target | read-out | mode | method | notes | Ki [µM] |
| --- | --- | --- | --- | --- | --- | --- |
| CCc1cc(Cl)c(OC)c(C(=O)NC[C@@H]2CCCN2CC)c1O | Vesicular acetylcholine transporter (SLC18A3, Homo sapiens, UniProt Q16572) | ligand displacement |  | radioligand |  | > 1 |
| Cc1cccc(CN2CCCC(C(=O)NCCc3cccnc3)CC2)n1 (stereo not shown) | OPRK1 | cell-free assay |  |  |  | > 10 |
| Nc1nc(N)c(N=Nc2ccc([N+](=O)[O-])cc2)c(N)n1 | PPO3 | enzyme activity | inhibitor |  |  | 4.62 |
| CS(=O)(=O)CCNCc1ccc(-c2ccc3ncnc(Nc4ccc(OCc5cccc(F)c5)c(Cl)c4)c3c2)o1 | SLC10A1 | transporter uptake | inhibitor |  |  | 285 |
| CCCC[C@H](NC(=O)[C@H](C)c1c(C)[nH]c2ccc(O)cc12)c1ncc(-c2cc3ccccc3nc2OC)[nH]1 | CNR1 | cell-free assay |  |  |  | 7.28 |
| COc1ccc2c(ccn2CCCCN2CCc3cc(OC)c(OC)cc3C2)c1 | SIGMAR1 | ligand displacement |  | radioligand | cell membranes | 0.45 |
| O[C@H]1[C@H](n2cnc3c(NC(C4CCCCC4)C4CCCCC4)nc(Cl)nc32)[C@H]2C[C@@]2(CF)[C@H]1O | HTR2A | ligand displacement |  | radioligand |  | 7 |
| CCNc1nc(C#Cc2ccccc2)nc2c1ncn2[C@H]1[C@H](O)[C@H](O)[C@@H]2C[C@@H]21 | OPRK1 | cell-free assay |  |  |  | > 10 |
| Cc1ccc(C(C)C)cc1NC(=O)COC(=O)c1ccc(O)cc1O | PPO3 | enzyme activity | inhibitor |  |  | 0.188 |
| Cc1nc2n(c(=O)c1CCN1CCCCC1)CCCC2 | HTR2A | ligand displacement |  | radioligand | cell membranes | ~5 |
| CCCn1nc(C(=O)N2CCCCC2)c2c1CCC(Nc1ccc(N3CCCCC3)cc1)C2 (stereo not shown) | SIGMAR1 | ligand displacement |  | radioligand |  | > 10 |
| CNC(=O)[C@@]12C[C@@H]1[C@@H](n1cnc3c(NCc4cccc(Cl)c4)nc(C#Cc4ccc(F)cc4)nc31)[C@H](O)[C@@H]2O | OPRK1 | cell-free assay |  |  |  | > 10 |
| CCCn1nc(C(=O)N2CCCCC2)c2c1CCC(NCCCN1CCCC1=O)C2 (stereo not shown) | SIGMAR1 | ligand displacement |  | radioligand |  | > 10 |
| CCCCN1CCC(COC(=O)c2ccc(N)c(OCF)c2)CC1 | HRH4 | cell-free assay |  | radioligand |  | > 10 |
| CCOC(=O)[C@](CC)(CCCS(=O)(=O)CCOCCOCCNC(=O)OC(C)(C)C)NC(=O)c1ccc(C2CC2)c(Cc2ccc(F)cc2)n1 | CNR1 | ligand displacement |  | radioligand | cell membranes | 0.19 |
| CCCn1nc(C(=O)N2CCCCC2)c2c1CCC(N1CCc3ccccc3C1)C2 (stereo not shown) | SIGMAR1 | ligand displacement |  | radioligand |  | > 10 |
| CNC(=O)[C@@]12C[C@@H]1[C@@H](n1cnc3c(NC)nc(C#Cc4ccccc4Cl)nc31)[C@H](O)[C@@H]2O | OPRK1 | cell-free assay |  |  |  | > 10 |
| COc1cc2c(cc1OC)CN(CCCCn1ccc3c(OC)cccc31)C2 | SIGMAR1 | ligand displacement |  | radioligand | cell membranes | 0.149 |
| Nc1nc(N)c(N=Nc2ccccc2[N+](=O)[O-])c(Cl)n1 | PPO3 | enzyme activity | inhibitor |  |  | 3.6 |
| C[C@@H]1Cc2ccccc2N1C(=O)NCCCCN(C)[C@@H]1Cc2cccc3[nH]c(=O)n(c23)C1 | HTR2A | ligand displacement |  | radioligand |  | 2.71 |

| Structure (SMILES) | target | read-out | mode | method | notes | Ki [µM] |
| --- | --- | --- | --- | --- | --- | --- |
| CNc1nc(C#Cc2ccc(Cl)s2)nc2c1ncn2[C@H]1[C@H](O)[C@H](O)[C@]2(C(=O)OC(C)C)C[C@H]12 | OPRK1 | cell-free assay |  |  |  | > 10 |
| O=C(c1cccc(/N=N/c2cccc(OCCCN3CCCCC3)c2)c1)N1CCCC1 | HRH4 | ligand displacement |  | radioligand |  | > 10 |
| CCNC(=O)[C@H]1O[C@@H](n2cnc3c(N)nc(NN=CC4CCC=CO4)nc32)[C@H](O)[C@@H]1O (stereo partly shown) | Adenosine receptor A2a (ADORA2A, Homo sapiens, UniProt P29274) | ligand displacement |  | radioligand |  | 0.00664 |
| COc1ccccc1N1CCN(C/C=C/CNC(=O)c2cc3cc(OCCOCCF)ccc3[nH]2)CC1 | SIGMAR1 | cell-free assay |  |  |  | > 10 |
| Cc1nc2n(c(=O)c1CCN1CCC(C(=O)c3ccc(F)cc3)CC1)CCCC2 | HTR2A | ligand displacement |  | radioligand | cell membranes | 0.00302 |
| N=C(N)N1CCC[C@H]1c1nc(-c2ccc(CCc3ccc(C(F)(F)F)cc3)c(C(F)(F)F)c2)no1 | SPHK1 | enzyme activity | inhibitor |  |  | 9 |
| COc1ccc(N=Nc2c(N)nc(N)nc2N)cc1 | PPO3 | enzyme activity | inhibitor |  |  | 7.63 |
| O=C1NC(=O)C(c2ccccc2)(c2ccc(OCCCN3CCCCC3)cc2)N1 (stereo not shown) | HRH4 | ligand displacement |  | radioligand | cell membranes | > 100 |
| CCCn1nc(C(=O)N2CCCCC2)c2c1CCC(NCc1ccc(N3CCCCC3)cc1)C2 (stereo not shown) | SIGMAR1 | ligand displacement |  | radioligand |  | > 10 |
| CNC(=O)[C@@]12C[C@@H]1[C@@H](n1cnc3c(NC)nc(C#Cc4ccc(Cl)s4)nc31)[C@H](O)[C@@H]2O | OPRK1 | cell-free assay |  |  |  | > 10 |
| CCCn1nc(C(=O)N2CCCCC2)c2c1CCC(NCC1CCOCC1)C2 (stereo not shown) | SIGMAR1 | ligand displacement |  | radioligand |  | > 10 |
| CC(=O)Nc1ccc(N=Nc2c(N)nc(N)nc2Cl)cc1 | PPO3 | enzyme activity | inhibitor |  |  | 7.84 |
| CNC(=O)[C@@]12C[C@@H]1[C@@H](n1cnc3c(NC)nc(C#Cc4ccc(Br)s4)nc31)[C@H](O)[C@@H]2O | OPRK1 | cell-free assay |  |  |  | > 10 |
| CC[C@H](C)[C@H](NC(=O)[C@H](CCC(=O)O)NC(=O)[C@H](CC(=O)O)NC(=O)CNC(=O)[C@H](CC(C)C)NC(=O)[C@H](CCCNC(=N)N)NC(=O)[C@H](CCC(N)=O)NC(=O)[C@H](CC(C)C)NC(=O)[C@H](CO)NC(=O)[C@H](CCC(N)=O)NC(=O)[C@@H](NC(=O)[C@H](CC(C)C)NC(=O)[C@H](Cc1c[nH]c2ccccc12)NC(=O)[C@@H](NC(=O)[C@H](CCC(=O)O)NC(=O)[C@@H]1CCCN1C(=O)[C@H](CCCNC(=N)N)NC(C)=O)[C@@H](C)CC)[C@@H](C)O)C(=O)N[C@@H](CC(N)=O)C(=O)N[C@@H](C)C(=O)N[C@@H](Cc1ccc(O)cc1)C(=O)N[C@@H](Cc1ccc(O)cc1)C(=O)N[C@@H](C)C(=O)N[C@@H](CCCNC(=N)N)C(N)=O | Bcl-2-like protein 1 (BCL2L1, Homo sapiens, UniProt Q07817) | ligand displacement |  | FP |  | ~2.1 |
| [H]/N=C(\N)N1CCC[C@H]1c1nc(-c2ccc(OCC=Cc3ccc(C(F)(F)F)cc3)c(C(F)(F)F)c2)no1 | SPHK1 | enzyme activity | inhibitor |  |  | 12 |
| Cc1nc2n(c(=O)c1CCNCCc1c[nH]c3ccccc13)CCCC2 | HTR2A | ligand displacement |  | radioligand | cell membranes | > 10 |
| CNC(=O)[C@@]12C[C@@H]1[C@@H](n1cnc3c(NCc4cccc(Cl)c4)nc(C#Cc4ccccc4)nc31)[C@H](O)[C@@H]2O | OPRK1 | cell-free assay |  |  |  | > 10 |
| CCCn1nc(C(=O)N2CCCCC2)c2c1CCC(NCCCNC)C2 (stereo not shown) | SIGMAR1 | ligand displacement |  | radioligand |  | > 10 |
| CCOC(=O)[C@@]12C[C@@H]1[C@@H](n1cnc3c(NC)nc(C#Cc4ccc(Cl)s4)cc31)[C@H](O)[C@@H]2O | OPRK1 | cell-free assay |  |  |  | > 10 |
| COc1ccccc1Oc1c(NS(=O)(=O)c2ccc(C(C)(C)C)cc2)nc(-c2ncccn2)nc1OCCO | SLC10A1 | transporter uptake | inhibitor |  |  | 145 |
